The text below walks through data of ChEMBL document CHEMBL1128586, “Antihyperglycemic N-sulfonyl-1a,2,6,6a-tetrahydro-1H,4H- [1,3]dioxepino[5,6-b]azirines: synthesis, X-ray structure analysis, conformational behavior, quantitative structure-property relationships, and quantitative structure-activity relationships” (J Med Chem, 1995).

Common to all, as to assay type: functional
The subject of experiment [1] is Mus musculus. Nature of the experiment: Hypoglycemic effect of compound 1 hr after subcutaneous administration of a 20 mg/kg dose in alloxanized mice and expressed as hypoglycemic activity ratio (hAR) taking metformin as standard. The method in brief: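 Alloxan-diabetic CBA mice (65 mg/kg iv alloxan, used after 48 h) received 20 mg/kg sc in DMSO/saline. Glucose was measured enzymatically in tail-vein blood and expressed as %BGL at 1 h. HAR = (100 − %BGL of compound)/(100 − %BGL of metformin), with metformin tested at the same dose and route.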

In experiment [2] the test system is Mus musculus. The experiment can be described thus: Hypoglycemic effect of compound 1 hr after subcutaneous administration of 20 mg/kg dose in alloxanized mice and expressed as percent of initial blood glucose level. The method in brief:
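CBA mice of either sex, 20-25 g, made diabetic by single tail-vein alloxan monohydrate 65 mg/kg and tested 48 h later. Compound given sc at 20 mg/kg, dissolved in minimal DMSO and diluted with 0.9% saline. Tail-vein blood sampled before dosing and at 1 h. Glucose measured by enzymatic-colorimetric kit and expressed as percent of the initial sample.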

The subject of experiment [3] is Mus musculus. The experiment can be described thus: Effect on blood glucose levels in healthy mice at subcutaneous dose of 100 mg/kg at 0 min. The method in brief: (§1)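 Healthy (nondiabetic) fasted animals: CBA mice (20-25 g) or Fischer rats (160-200 g), fasted 16 h before treatment. Single iv or sc dose given at zero time; drug dissolved in minimal DMSO, diluted with 0.9% saline. Tail-vein blood sampled over time; glucose measured by enzymatic-colorimetric kit, expressed as mmol/L whole blood; group sizes 6-12.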

Experiment [4] deals with Rattus norvegicus. Nature of the experiment: Effect on blood glucose levels in healthy rat at subcutaneous dose of 20 mg/kg at 0 min. The method in brief:
as §1

For experiment [5], the system named is Mus musculus. The experiment can be described thus: Effect on blood glucose levels in healthy mice at subcutaneous dose of 20 mg/kg at 60 min. The method in brief:
as §1

The subject of experiment [6] is Mus musculus. The experiment can be described thus: Effect on blood glucose levels in healthy mice at intravenous dose of 20 mg/kg at 40 min. The method in brief:
as §1

Experiment [7] relates to Mus musculus. The experiment can be described thus: Effect on blood glucose levels in healthy mice at intravenous dose of 20 mg/kg at 0 min. The method in brief:
as §1

Experiment [8] deals with Mus musculus. The experiment can be described thus: Effect on blood glucose levels in healthy mice at subcutaneous dose of 20 mg/kg at 120 min. The method in brief: as §1
For experiment [9], the system named is Mus musculus. Nature of the experiment: Effect on blood glucose levels in healthy mice at intravenous dose of 5 mg/kg at 0 min. The method in brief: as §1
Experiment [10] deals with Mus musculus. Nature of the experiment: Effect on blood glucose levels in healthy mice at subcutaneous dose of 100 mg/kg at 120 min. The method in brief:
as §1

In experiment [11] the test system is Mus musculus. The experiment can be described thus: Effect on blood glucose levels in healthy mice at intravenous dose of 20 mg/kg at 60 min. The method in brief:
as §1

The test system of experiment [12] is Rattus norvegicus. Nature of the experiment: Effect on blood glucose levels in healthy rat at subcutaneous dose of 20 mg/kg at 60 min. The method in brief:
as §1

In experiment [13] the test system is Mus musculus. The experiment can be described thus: Effect on blood glucose levels in healthy mice at intravenous dose of 5 mg/kg at 60 min. The method in brief:
as §1

The subject of experiment [14] is Mus musculus. The experiment can be described thus: Effect on blood glucose levels in healthy mice at subcutaneous dose of 20 mg/kg at 0 min. The method in brief:
as §1

The subject of experiment [15] is Mus musculus. The experiment can be described thus: Effect on blood glucose levels in healthy mice at intravenous dose of 5 mg/kg at 40 min. The method in brief:
as §1

The test system of experiment [16] is Mus musculus. The experiment can be described thus: Effect on blood glucose levels in healthy mice at subcutaneous dose of 100 mg/kg at 60 min. The method in brief:
as §1

Each structure is given as a SMILES string.

As to `CC(=O)Nc1ccc(S(=O)(=O)N2[C@@H]3CO[C@@H](C(C)C)OC[C@@H]32)cc1` (stereo partly specified), the HAR in the experiment with Mus musculus [1] was determined as 1.07. In the experiment on Mus musculus [2], the BGL amounted to 85%.
Consider `O=S(=O)(c1ccc(Br)cc1)N1[C@@H]2COCOC[C@@H]21` (stereo partly specified), for which, in the experiment with Mus musculus [1], the HAR is -0.5. Besides, in the experiment on Mus musculus [2], the BGL is listed as 107%.
For `COc1ccc(S(=O)(=O)N2[C@@H]3COCOC[C@@H]32)cc1` (stereo partly specified) the same measures were 1.57 and 78%.
`O=S(=O)(c1ccc(F)cc1)N1[C@@H]2COCOC[C@@H]21` (stereo partly specified): the HAR in the experiment on Mus musculus [1] was 1.71. In the experiment with Mus musculus [2], this compound gave a BGL of 76%.
Taken in the same sequence, the figures for `CN(C)C(=N)NC(=N)N` [METFORMIN] were 1 and 86%.
For `O=S(=O)(c1ccccc1)N1[C@@H]2COCOC[C@@H]21` (stereo partly specified), the HAR with Mus musculus [1] amounted to 3.36. The compound also gave a BGL in the experiment on Mus musculus [2] of 53%.
Consider `CC(C)[C@@H]1OC[C@@H]2[C@H](CO1)N2S(=O)(=O)c1ccc([N+](=O)[O-])cc1` (stereo partly specified), for which the HAR in the experiment on Mus musculus [1] was found to be 1.57. Moreover, the BGL with Mus musculus [2] was found to be 78%.
Consider `Cc1ccc(S(=O)(=O)N2[C@@H]3COCOC[C@@H]32)cc1` (stereo partly specified), for which, in the experiment with Mus musculus [1], the HAR is 0.42. Besides, the BGL in the experiment with Mus musculus [2] turned out to be 94%.
With `CC(=O)Nc1ccc(S(=O)(=O)N2[C@@H]3COCOC[C@@H]32)cc1` (stereo partly specified), the Blood glucose in the experiment on Mus musculus [3] is reported as 11.72 mM (l of whole blood)-1; in the experiment with Rattus norvegicus [4], 5.52 mM (l of whole blood)-1; in the experiment with Mus musculus [5], 14.41 mM (l of whole blood)-1; with Mus musculus [6], 9.3 mM (l of whole blood)-1; in the experiment with Mus musculus [7], 8.83 mM (l of whole blood)-1; in the experiment with Mus musculus [8] it was 13.15 mM (l of whole blood)-1. For the same compound, the Blood glucose in the experiment on Mus musculus [9] is reported as 8.35 mM (l of whole blood)-1; with Mus musculus [10] it was 13.17 mM (l of whole blood)-1; with Mus musculus [11], 8.82 mM (l of whole blood)-1; with Rattus norvegicus [12] it was 5.44 mM (l of whole blood)-1; in the experiment on Mus musculus [13], 8.72 mM (l of whole blood)-1; with Mus musculus [14] it was 12.43 mM (l of whole blood)-1. Also, the Blood glucose in the experiment on Mus musculus [15] is 8.61 mM (l of whole blood)-1; with Mus musculus [16], 12.09 mM (l of whole blood)-1. Further, the HAR in the experiment on Mus musculus [1] came to 4.5. Besides, the BGL in the experiment on Mus musculus [2] was 37%.
Consider `CC(=O)Nc1ccc(S(=O)(=O)N2[C@@H]3CO[C@H](C(C)C)OC[C@@H]32)cc1` (stereo partly specified), for which the HAR with Mus musculus [1] came out at 1.08. In the experiment with Mus musculus [2], this compound came in with a BGL of 84.8%.
Taken in the same sequence, the figures for `O=S(=O)(c1ccc(Cl)cc1)N1[C@@H]2COCOC[C@@H]21` (stereo partly specified) were 1.64 and 77%.
